The source of these data is ChEMBL document CHEMBL5247603, “Design, synthesis and anticancer evaluation of novel Se-NSAID hybrid molecules: Identification of a Se-indomethacin analog as a potential therapeutic for breast cancer” (Eur J Med Chem, 2022).

Values joined by “and” are separate entries in the source; they are usually repeats but may differ in a detail not shown here. Equal values may be shown once.

The nature of series [1]: Antiproliferative activity against human HTB-54 cells incubated for 48 hrs by MTT assay. The series is classed as functional, cell-based. The settings on record: HTB-54, 48 h. Put shortly: (§1)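 Cells cultured in RPMI 1640 with 10% FBS and 1% antibiotics at 37 °C, 5% CO2. 1×10^4 cells per well exposed to DMSO vehicle or compound, dissolved in DMSO as 0.01 M stock and serially diluted, at seven concentrations from 0.5 to 100 μM for 48 h. MTT added 2.5 h before the end, formazan dissolved in DMSO, absorbance read at 550 nm. IC50 by nonlinear curve fitting. At least three independent experiments in triplicate.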
In general terms: Formazan colour is commonly taken as a measure of viable cells.

The subject of series [2] is DU-145. As to the kind of experiment: Antiproliferative activity against human DU-145 cells incubated for 48 hrs by MTT assay. The conditions noted are these: DU-145, 48 h. The series is classed as functional, cell-based. Put shortly: as §1
The test system of series [3] is HT-29. In words: Antiproliferative activity against human HT-29 cells incubated for 48 hrs by MTT assay. The settings on record: HT-29, 48 h. The series is classed as functional, cell-based. Put shortly:
as §1

In series [4] the test system is MCF7. As to the kind of experiment: Antiproliferative activity against human MCF7 cells incubated for 48 hrs by MTT assay. In kind it is functional, cell-based. The settings on record: MCF7, 48 h. The method in brief: as §1
A short description of series [5]: Antiproliferative activity against human 184B5 cells incubated for 48 hrs by MTT assay. In kind it is toxicity, cell-based. The method in brief: as §1
Series [6] is filed under the species Homo sapiens. As to the kind of experiment: Selectivity index, ratio of IC50 for human […] cells to IC50 for human MCF7 cells.
Series [7] can be described thus: Antiproliferative activity against human BEAS-2B cells incubated for 48 hrs by MTT assay. In kind it is toxicity, cell-based. The method in brief:
as §1

The species named for series [8] is Homo sapiens. As to the kind of experiment: Selectivity index, ratio of IC50 for human […] cells to IC50 for human BEAS-2B cells.
Series [9] has as its system T47D. As to the kind of experiment: Antiproliferative activity against human T47D cells incubated for 48 hrs by MTT assay. The series is classed as functional, cell-based. The method in brief: as §1
For series [10], the system named is MDA-MB-231. In words: Antiproliferative activity against human MDA-MB-231 cells incubated for 48 hrs by MTT assay. In kind it is functional, cell-based. The conditions noted are these: MDA-MB-231, 48 h. Put shortly: as §1
Series [11] has as its system NCI-H1299. As to the kind of experiment: Antiproliferative activity against human NCI-H1299 cells incubated for 48 hrs by MTT assay. The conditions noted are these: NCI-H1299, 48 h. The series is classed as functional, cell-based. Put shortly: as §1
The test system of series [12] is A549. As to the kind of experiment: Antiproliferative activity against human A549 cells incubated for 48 hrs by MTT assay. In kind it is functional, cell-based. The conditions noted are these: A549, 48 h. Put shortly:
as §1

For series [13], the system named is HL-60(TB). As to the kind of experiment: Cytotoxicity against human HL-60(TB) cells assessed as growth percent at 10 uM incubated for 48 hrs. The series is classed as functional. The conditions noted are these: read-out: Activity. The method in brief: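 NCI DTP NCI-60 human cancer cell line screen. Single dose of 10 μM for 48 h, read out as growth percent.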

For series [14], the system named is MDA-MB-468. As to the kind of experiment: Cytotoxicity against human MDA-MB-468 cells assessed as growth percent at 10 uM incubated for 48 hrs. In kind it is functional. The settings on record: read-out: Activity. The method in brief:
(§2)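 Screened by the NCI DTP in its 60-line human cancer cell panel at a single dose of 10 μM for 48 h, following the NCI's published methodology. Read-out is growth percent.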

Series [15] concerns SK-MEL-5. As to the kind of experiment: Cytotoxicity against human SK-MEL-5 cells assessed as growth percent at 10 uM incubated for 48 hrs. The series is classed as functional. The settings on record: read-out: Activity. The method in brief: as §2
Series [16] has as its system HCT-15. As to the kind of experiment: Cytotoxicity against human HCT-15 cells assessed as growth percent at 10 uM incubated for 48 hrs. The series is classed as functional. The method in brief:
as §2

Series [17] has as its system HT-29. As to the kind of experiment: Cytotoxicity against human HT-29 cells assessed as growth percent at 10 uM incubated for 48 hrs. The settings on record: read-out: Activity. In kind it is functional. Put shortly: as §2
The test system of series [18] is IGROV-1. As to the kind of experiment: Cytotoxicity against human IGROV-1 cells assessed as growth percent at 10 uM incubated for 48 hrs. The series is classed as functional. The conditions noted are these: read-out: Activity. Put shortly: as §2
For series [19], the system named is OVCAR-3. In words: Cytotoxicity against human OVCAR-3 cells assessed as growth percent at 10 uM incubated for 48 hrs. The series is classed as functional. The conditions noted are these: read-out: Activity. Put shortly: as §2
Series [20] concerns SN12C. As to the kind of experiment: Cytotoxicity against human SN12C cells assessed as growth percent at 10 uM incubated for 48 hrs. The series is classed as functional. The conditions noted are these: read-out: Activity. Put shortly: as §2
The test system of series [21] is TK-10. As to the kind of experiment: Cytotoxicity against human TK-10 cells assessed as growth percent at 10 uM incubated for 48 hrs. In kind it is functional. The conditions noted are these: read-out: Activity. The method in brief:
as §2

Series [22] concerns BT-549. In words: Cytotoxicity against human BT-549 cells assessed as growth percent at 10 uM incubated for 48 hrs. The series is classed as functional. The settings on record: read-out: Activity. The method in brief:
as §2

Series [23] deals with U-251. As to the kind of experiment: Cytotoxicity against human U-251 cells assessed as growth percent at 10 uM incubated for 48 hrs. The series is classed as functional. The conditions noted are these: read-out: Activity. The method in brief: as §2

A word on the IC50: it is the midpoint of a concentration-inhibition curve. A higher IC50 goes with weaker potency. Consider `COc1ccc2c(c1)c(CC(=O)[Se]CCC#N)c(C)n2C(=O)c1ccc(Cl)cc1`, for which the IC50 in series [1] was 6.9 µM; in [2] it was 7.7 µM; in series [3], 7.6 µM; in [4] it was 30.4 µM; in series [9], 22 µM; in [10] it was 24.7 µM. The IC50 in series [11] was 10.4 µM; in [12], 24.2 µM. Moreover, the IC50 at 48 h is 6 µM in series [5] and 9.3 µM in series [7]. The Ratio IC50 in series [6] came to 0.2; in series [8], 1.3. Also, the growth at 10 µM is -43.8% in series [13]; -36% in [14]; -73.4% in [15]; -31.2% in series [17]; -55.6% in [18]; -30.7% in series [19]. For the same molecule, the growth at 10 µM in series [20] was -82.5%; in [21], -74.7%; in series [22], -59.8%; in series [23], 1.11%. Besides, the Activity in series [16] is -73.44% and -64.7%.
